Reference: ChEMBL document CHEMBL4689842, “EUbOPEN Chemogenomics Library wave 1” (2021)

System: HEK-293T
Test: Multiplex assay against HEK293T;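 for Population Tubulin-Different-Phenotype (%): share of the cells with healthy nuclei that show this phenotype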
Format: toxicity, cell-based
Details: human
Outline: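 Live cells were stained at seeding with Hoechst33342, BioTracker Green Microtubule Cytoskeleton Dye, MitoTracker Red and Annexin V Alexa Fluor 680. Following compound addition, they were imaged on a CQ1 microscope at 37°C and 5% CO2 and gated by CellPathfinder machine learning into Hoechst high-intensity objects or normal cells, with normal cells split into healthy, pyknosed or fragmented nuclei and pyknosed cells into mitotic or apoptotic. Tubulin, mitochondrial-mass and membrane-permeability phenotypes are per cents of healthy-nucleus cells.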

[1] = 12 h, 1 µM, compound concentration 1 uM, replicate 1
[2] = 12 h, 1 µM, compound concentration 1 uM, replicate 2
[3] = 12 h, 10 µM, compound concentration 10 uM, replicate 1
[4] = 12 h, 10 µM, compound concentration 10 uM, replicate 2
[5] = 24 h, 1 µM, compound concentration 1 uM, replicate 1
[6] = 24 h, 1 µM, compound concentration 1 uM, replicate 2
[7] = 24 h, 10 µM, compound concentration 10 uM, replicate 1
[8] = 24 h, 10 µM, compound concentration 10 uM, replicate 2
[9] = 48 h, 1 µM, compound concentration 1 uM, replicate 1
[10] = 48 h, 1 µM, compound concentration 1 uM, replicate 2
[11] = 48 h, 10 µM, compound concentration 10 uM, replicate 1
[12] = 48 h, 10 µM, compound concentration 10 uM, replicate 2

SMILES: COC(=O)C1=C(C)NC(C)=C(C(=O)OCCCN2CCC(c3ccccc3)(c3ccccc3)CC2)[C@H]1c1cccc([N+](=O)[O-])c1 [NIGULDIPINE]
- Population Apoptotic (%) [1]: 86%
- Population Fragmented Nuclei (%) [1]: 7%
- Population Healthy Nuclei (%) [1]: 34%
- Population Hoechst High Intensity Objects (%) [1]: 9%
- Population Membrane Permeable-Phenotype (%) [1]: 2%
- Population Mitochondria Different-Phenotype (%) [1]: 98%
- Population Mitotic Cells (%) [1]: 13%
- Population Normal (%) [1]: 90%
- Population Pyknosed Nuclei (%) [1]: 58%
- Population Tubulin-Different-Phenotype (%) [1]: 97%
- Total Cell Count [1]: 272
- Population Apoptotic (%) [2]: 91%
- Population Fragmented Nuclei (%) [2]: 5%
- Population Healthy Nuclei (%) [2]: 32%
- Population Hoechst High Intensity Objects (%) [2]: 5%
- Population Membrane Permeable-Phenotype (%) [2]: 1%
- Population Mitochondria Different-Phenotype (%) [2]: 100%
- Population Mitotic Cells (%) [2]: 8%
- Population Normal (%) [2]: 94%
- Population Pyknosed Nuclei (%) [2]: 62%
- Population Tubulin-Different-Phenotype (%) [2]: 98%
- Total Cell Count [2]: 177
- Population Apoptotic (%) [3]: 81%
- Population Fragmented Nuclei (%) [3]: 18%
- Population Healthy Nuclei (%) [3]: 2%
- Population Hoechst High Intensity Objects (%) [3]: 15%
- Population Membrane Permeable-Phenotype (%) [3]: 0%
- Population Mitochondria Different-Phenotype (%) [3]: 66%
- Population Mitotic Cells (%) [3]: 18%
- Population Normal (%) [3]: 84%
- Population Pyknosed Nuclei (%) [3]: 79%
- Population Tubulin-Different-Phenotype (%) [3]: 66%
- Total Cell Count [3]: 266
- Population Apoptotic (%) [4]: 63%
- Population Fragmented Nuclei (%) [4]: 6%
- Population Healthy Nuclei (%) [4]: 1%
- Population Hoechst High Intensity Objects (%) [4]: 7%
- Population Membrane Permeable-Phenotype (%) [4]: 66%
- Population Mitochondria Different-Phenotype (%) [4]: 0%
- Population Mitotic Cells (%) [4]: 36%
- Population Normal (%) [4]: 92%
- Population Pyknosed Nuclei (%) [4]: 91%
- Population Tubulin-Different-Phenotype (%) [4]: 33%
- Total Cell Count [4]: 202
- Population Apoptotic (%) [5]: 86%
- Population Fragmented Nuclei (%) [5]: 7%
- Population Healthy Nuclei (%) [5]: 41%
- Population Hoechst High Intensity Objects (%) [5]: 11%
- Population Membrane Permeable-Phenotype (%) [5]: 0%
- Population Mitochondria Different-Phenotype (%) [5]: 99%
- Population Mitotic Cells (%) [5]: 13%
- Population Normal (%) [5]: 88%
- Population Pyknosed Nuclei (%) [5]: 50%
- Population Tubulin-Different-Phenotype (%) [5]: 97%
- Total Cell Count [5]: 293
- Population Apoptotic (%) [6]: 95%
- Population Fragmented Nuclei (%) [6]: 6%
- Population Healthy Nuclei (%) [6]: 44%
- Population Hoechst High Intensity Objects (%) [6]: 3%
- Population Membrane Permeable-Phenotype (%) [6]: 1%
- Population Mitochondria Different-Phenotype (%) [6]: 100%
- Population Mitotic Cells (%) [6]: 4%
- Population Normal (%) [6]: 96%
- Population Pyknosed Nuclei (%) [6]: 49%
- Population Tubulin-Different-Phenotype (%) [6]: 98%
- Total Cell Count [6]: 181
- Population Apoptotic (%) [7]: 88%
- Population Fragmented Nuclei (%) [7]: 20%
- Population Healthy Nuclei (%) [7]: 3%
- Population Hoechst High Intensity Objects (%) [7]: 12%
- Population Membrane Permeable-Phenotype (%) [7]: 11%
- Population Mitochondria Different-Phenotype (%) [7]: 66%
- Population Mitotic Cells (%) [7]: 11%
- Population Normal (%) [7]: 87%
- Population Pyknosed Nuclei (%) [7]: 75%
- Population Tubulin-Different-Phenotype (%) [7]: 77%
- Total Cell Count [7]: 263
- Population Apoptotic (%) [8]: 79%
- Population Fragmented Nuclei (%) [8]: 4%
- Population Healthy Nuclei (%) [8]: 1%
- Population Hoechst High Intensity Objects (%) [8]: 6%
- Population Membrane Permeable-Phenotype (%) [8]: 50%
- Population Mitochondria Different-Phenotype (%) [8]: 0%
- Population Mitotic Cells (%) [8]: 20%
- Population Normal (%) [8]: 93%
- Population Pyknosed Nuclei (%) [8]: 94%
- Population Tubulin-Different-Phenotype (%) [8]: 0%
- Total Cell Count [8]: 202
- Population Apoptotic (%) [9]: 85%
- Population Fragmented Nuclei (%) [9]: 9%
- Population Healthy Nuclei (%) [9]: 56%
- Population Hoechst High Intensity Objects (%) [9]: 9%
- Population Membrane Permeable-Phenotype (%) [9]: 0%
- Population Mitochondria Different-Phenotype (%) [9]: 99%
- Population Mitotic Cells (%) [9]: 14%
- Population Normal (%) [9]: 91%
- Population Pyknosed Nuclei (%) [9]: 34%
- Population Tubulin-Different-Phenotype (%) [9]: 96%
- Total Cell Count [9]: 300
- Population Apoptotic (%) [10]: 97%
- Population Fragmented Nuclei (%) [10]: 6%
- Population Healthy Nuclei (%) [10]: 55%
- Population Hoechst High Intensity Objects (%) [10]: 8%
- Population Mitochondria Different-Phenotype (%) [10]: 98%
- Population Mitotic Cells (%) [10]: 2%
- Population Pyknosed Nuclei (%) [10]: 37%
- Population Tubulin-Different-Phenotype (%) [10]: 99%
- Total Cell Count [10]: 203
- Population Fragmented Nuclei (%) [11]: 24%
- Population Healthy Nuclei (%) [11]: 3%
- Population Hoechst High Intensity Objects (%) [11]: 14%
- Population Membrane Permeable-Phenotype (%) [11]: 22%
- Population Mitochondria Different-Phenotype (%) [11]: 66%
- Population Normal (%) [11]: 85%
- Population Pyknosed Nuclei (%) [11]: 72%
- Population Tubulin-Different-Phenotype (%) [11]: 55%
- Total Cell Count [11]: 283
- Population Apoptotic (%) [12]: 93%
- Population Fragmented Nuclei (%) [12]: 11%
- Population Healthy Nuclei (%) [12]: 6%
- Population Hoechst High Intensity Objects (%) [12]: 5%
- Population Membrane Permeable-Phenotype (%) [12]: 41%
- Population Mitochondria Different-Phenotype (%) [12]: 75%
- Population Mitotic Cells (%) [12]: 6%
- Population Normal (%) [12]: 94%
- Population Pyknosed Nuclei (%) [12]: 82%
- Population Tubulin-Different-Phenotype (%) [12]: 66%
- Total Cell Count [12]: 201
